Source: paper PMC4401318 (ACS Chemical Neuroscience, 2015)
Entries after “also recorded” stand apart in the source; their conditions may differ. Marks after values point to notes of the source that are not given here.

What was measured:
[1] = molecular target: T1, DOP receptor (Homo sapiens, UniProt P41143); assay: Radioligand competition binding, DOP
[2] = molecular target: T2, KOP receptor (Homo sapiens, UniProt P41145); assay: Radioligand competition binding, KOP
[3] = molecular target: T2, KOP receptor; assay: biochemical
[4] = molecular target: T3, MOP receptor (Homo sapiens, UniProt P35372); assay: biochemical
[5] = molecular target: T4, NOP receptor (Homo sapiens, UniProt P41146); assay: [35S]GTPγS binding stimulation; type: biochemical; settings: for intrinsic (agonist) activity in [35S]GTPγS assay at any of the opioid receptors: NOP, KOP, MOP and DOP, up to 10 μM; for [35S]GTPγS NOP % stim: compared to standard agonist N/OFQ
[6] = molecular target: T1, DOP receptor; assay: [35S]GTPγS binding stimulation; type: biochemical; settings: for [35S]GTPγS DOP % stim: compared to standard agonist DPDPE
[7] = molecular target: T3, MOP receptor; type: biochemical
[8] = molecular target: T4, NOP receptor; assay: Inhibition of agonist-stimulated [35S]GTPγS binding, NOP; type: biochemical; settings: for nature of antagonism at NOP: agonist nociceptin concentration-response curves
[9] = molecular target: T2, KOP receptor; assay: Inhibition of agonist-stimulated [35S]GTPγS binding, KOP; type: biochemical; settings: agonist U69,593 concentration-response curves; listed as AT-076
Procedure, shortened: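 CHO cells stably expressing human KOP cDNA, grown in DMEM/10% FBS with 0.4 mg/mL G418. Membranes were washed into 20 mM HEPES, 10 mM MgCl2, 100 mM NaCl, pH 7.4. Membranes (8–15 μg protein) were incubated 60 min at 25 °C with 50 pM [35S]GTPγS and 10 μM GDP. U69,593 concentration–response curves were run at several fixed test-compound concentrations. Binding was read by filtration and scintillation counting. Antagonism type was assigned by Schild regression.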

[10] = molecular target: T4, NOP receptor; assay: Radioligand competition binding, NOP
[11] = molecular target: T1, DOP receptor; assay: Inhibition of agonist-stimulated [35S]GTPγS binding, DOP; type: biochemical
[12] = molecular target: T1, DOP receptor; settings: agonist DPDPE; ref 4b; cited from earlier work
[13] = molecular target: T3, MOP receptor; settings: cited from earlier work
[14] = molecular target: T2, KOP receptor; settings: agonist U69,593; ref 4b; cited from earlier work

| Structure (SMILES) | Ki [1] [nM] | Ki [2] [nM] | EC50 [3] [nM] | [35S]GTPγS KOP % stim [3] [%] | EC50 [4] [nM] | [35S]GTPγS MOP % stim [4] [%] | EC50 [5] [nM] | intrinsic (agonist) activity in [35S]GTPγS assay at any of the opioid receptors [5] | [35S]GTPγS NOP % stim [5] [%] | [35S]GTPγS DOP % stim [6] [%] | further results |
| --- | --- | --- | --- | --- | --- | --- | --- | --- | --- | --- | --- |
| C[C@H]1CN(C2CCCCCCC2)CC[C@@]1(C)c1cccc(O)c1 [Compound 3, 3-((3R,4R)-1-Cyclooctyl-3,4-dimethylpiperidin-4-yl)phenol] | 2910 ± 834 | 68.1 ± 2.21 | > 10000 | 0 | – | – | – | – | – | – | – |
| C[C@H]1CN(C[C@H]2Cc3ccc(O)cc3CN2)CC[C@@]1(C)c1cccc(O)c1 [Compound 4, (R)-3-(((3R,4R)-4-(3-Hydroxyphenyl)-3,4-dimethylpiperidin-1-yl)methyl)-1,2,3,4-tetrahydroisoquinolin-7-ol] | 205 | 410 ± 130 | – | – | > 10000 | 0 | – | – | – | – | – |
| C[C@H]1CN(C[C@H]2Cc3ccccc3CN2)CC[C@@]1(C)c1cccc(O)c1 [Compound 5, 3-((3R,4R)-3,4-Dimethyl-1-(((R)-1,2,3,4-tetrahydroisoquinolin-3-yl)methyl)piperidin-4-yl)phenol] | 38.8 ± 9.9 | 19.5 ± 6.6 | > 10000 | 0 | > 10000 | 0 | > 10000 | no intrinsic activity | 0 | 0 | EC50 [6]: > 10000 nM |
| CC(C)[C@@H](CN1CCC(c2cccc(O)c2)CC1)NC(=O)[C@H]1Cc2ccc(O)cc2CN1 [Compound 6, (R)-7-Hydroxy-N-((S)-1-(4-(3-hydroxyphenyl)piperidin-1-yl)-3-methylbutan-2-yl)-1,2,3,4-tetrahydroisoquinoline-3-carboxamide] | – | – | > 10000 | 0 | > 10000 | 0 | – | no intrinsic (agonist) activity | 0 | 0 | Ke more potent than that of JDTic ([7]; at the MOP and DOP receptors): 3–6 fold; nature of antagonism at MOP ([7]; listed as AT-076): competitive antagonist; also recorded: competitive antagonism; nature of antagonism at NOP ([8]; listed as AT-076): noncompetitive antagonist profile; also recorded: insurmountable antagonism; nature of antagonism at KOP [9]: noncompetitive antagonist profile; also recorded: insurmountable antagonism; increase in NOP binding affinity compared with JDTic ([10]; ratio of Ki): 10 fold; EC50 [6]: > 10000 nM; Kb [11]: 24.9 ± 13 nM; nature of antagonism at DOP ([11]; agonist DPDPE concentration-response curves, listed as AT-076): competitive antagonist; also recorded: competitive antagonism |
| CC(C)[C@@H](CN1CCC(c2cccc(O)c2)CC1)NC(=O)[C@H]1Cc2ccccc2CN1 [Compound 7, (R)-N-((S)-1-(4-(3-Hydroxyphenyl)piperidin-1-yl)-3-methylbutan-2-yl)-1,2,3,4-tetrahydroisoquinoline-3-carboxamide] | 1400 ± 111 | 100 ± 0.9 | > 10000 | 0 | – | – | > 10000 | – | 7.0 ± 3.2 | – | – |
| CC(C)[C@@H](CN1CCC(c2ccccc2)CC1)NC(=O)[C@H]1Cc2ccc(O)cc2CN1 [Compound 8, (R)-7-Hydroxy-N-((S)-3-methyl-1-(4-phenylpiperidin-1-yl)butan-2-yl)-1,2,3,4-tetrahydroisoquinoline-3-carboxamide] | > 10000 | 2.15 ± 0.82 | 408 ± 41 | 72.3 ± 4 | – | 0 | 53.3 ± 12.1 | – | 18.3 ± 1.3 | – | Ki [10]: 10.9 ± 2.14 nM |
| CC(C)[C@@H](CN1CC[C@@](C)(c2cccc(O)c2)[C@@H](C)C1)NC(=O)[C@H]1Cc2ccc(O)cc2CN1 [JDTic, (3R)-7-hydroxy-N-((1S)-1-{[(3R,4R)-4-(3-hydroxyphenyl)-3,4-dimethyl-1-piperidinyl]methyl}-2-methylpropyl)-1,2,3,4-tetrahydro-3-isoquinolinecarboxamide, reference compound] | – | – | – | 0 | – | 0 | > 10000 | no intrinsic activity | 0 | 0 | Ke DOP (antagonist potency) [12]: 79.3 ± 9.3 ^f nM; Ke MOP (antagonist potency) [13]: 3.41 ± 0.36 ^f nM; Ke KOP (antagonist potency) [14]: 0.01 ± 0.00 ^f nM; Kb [8]: 680.2 ± 2.35 nM; nature of antagonism at NOP [8]: noncompetitive antagonism; intrinsic activity in [35S]GTPγS functional assay at NOP ([5]; compound alone): no intrinsic activity |
| Cc1cccc2c1CC[C@H](CN1CCC(c3c(Cl)cccc3Cl)CC1)C[C@@H]2O [SB-612111, (−)-cis-1-methyl-7-[[4-(2,6-dichlorophenyl)piperidin-1-yl]methyl]-6,7,8,9-tetrahydro-5H-benzocyclohepten-5-ol, reference compound] | – | – | – | – | – | – | – | – | 0 | – | – |
